Assay outcomes from PubChem.
LEDGF integ inh: blockers of LEDGF/p75-dependent integrase strand transfer – biochemical, TR-FRET, high throughput, primary screen | HIV-1 integrase (with human LEDGF/p75) | TR-FRET IN-LEDGF/p75 DNA integration, Eu/Cy5 | inhibition, % at 3.7 µM | 370,000 compounds, 0.64% hits;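 active means inhibition above the screen-wide mean plus 3 SD, cut at about 13% in these data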;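 further: signal is the Cy5 over europium emission ratio at 671 and 618 nm; 0% = plate median of compound wells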
TDP2 absorb: human TDP2 enzyme inhibitors, primary screen, biochemical, epi absorbance, recombinant enzyme | Tyrosyl-DNA phosphodiesterase 2 (Homo sapiens), O95551 | T5PNP hydrolysis, p-nitrophenol absorbance 415 nm | inhibition, % at 12.8 µM | 370,000 compounds, 0.34% hits | AID 720702, 2013;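 active means inhibition above the mean of all tested compounds plus 3 SD, set per campaign, cut at about 25% in these data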;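 further: 0% = DMSO with enzyme and 100% = buffer with substrate but no TDP2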
Target sequence (O95551 whole entry, looked up): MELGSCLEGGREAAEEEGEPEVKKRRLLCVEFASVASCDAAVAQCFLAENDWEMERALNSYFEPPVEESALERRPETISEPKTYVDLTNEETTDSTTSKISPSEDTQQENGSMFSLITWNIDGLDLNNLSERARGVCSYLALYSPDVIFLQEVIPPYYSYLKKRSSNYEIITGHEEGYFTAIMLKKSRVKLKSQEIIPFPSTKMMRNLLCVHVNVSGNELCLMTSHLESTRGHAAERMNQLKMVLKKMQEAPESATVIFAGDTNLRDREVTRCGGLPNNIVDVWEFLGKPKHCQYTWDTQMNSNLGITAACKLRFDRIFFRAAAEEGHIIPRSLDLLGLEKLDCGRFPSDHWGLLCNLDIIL
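Test system: Human TDP2 enzyme | Reagent: 5 mM T5PNP | Compound dosing: 12.8 µM single point, 1% DMSO | Incubation: Enzyme reaction with compound for 2 h at 37 °C | Technique: p-Nitrophenol epi absorbance | Read-out: % inhibition relative to enzyme-containing and enzyme-free wells | Benchmarks: High control without enzyme, low control DMSO plus TDP2 | Replicates: Singlicate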
mABHD4 FP: ABHD4 inhibitors, primary screen, biochemical, fluorescence polarization, mouse. inhibition, % at 8.92 µM. (Lyso)-N-acylphosphatidylethanolamine lipase (Mus musculus), Q8VD66. 370,000 compounds, 0.54% hits. purified mABHD4, FP-Rh probe fluorescence polarization;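 active means inhibition exceeding the mean over every tested compound plus 3 SD, cut at about 30% in these data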;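 further: 0% = plate median of compound wells and 100% = S159A mutant with DMSO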
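assay system = mABHD4 protein | compound dosing = single nominal dose of 8.92 µM, 0.89% DMSO final | read-out basis = percent inhibition of probe binding, normalized to plate controls | schedule = Enzyme–compound pre-incubation 45 min, then probe 60 min, both 25 °C | detection = fluorescence polarization, excitation 525 nm, emission 598 nm, BODIPY TMR filters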
TCR CD3 inh: inhibitors of human TCR-CD3 interaction, primary screen, biochemical, fluorescence, TAMRA-labeled TCR probe | T-cell receptor (TCR) | inhibition, % at 9.4 µM | 360,000 compounds, 0.37% hits;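 further: recombinant mutant TCR 2C K166C tagged with TAMRA read by polarization; 0% = receptor in buffer alone and 100% = receptor with positive control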
SIAE primary: human SIAE inhibitors, primary screen, biochemical, fluorescence polarization, FP-Rh probe, 1536-well HTS; Sialate O-acetylesterase (Homo sapiens), Q9HAT2; SIAE FP-Rh probe binding; inhibition, % at 9.66 µM; 370,000 compounds, 0.69% hits;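 active means inhibition above a cutoff: mean of compounds within the control limits plus 3 SD of those, cut at about 17% in these data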;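 further: 0% = plate median of compound wells and 100% = probe without SIAE protein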
HTRA1 inhibitor: HTRA1 serine protease inhibitors, primary screen, biochemical, fluorescence polarization, HTS; recombinant HTRA1, FP-rhodamine activity-based probe; 340,000 compounds, 0.5% hits; inhibition, % at 5.96 µM; Q92743; in the data active means inhibition above about 36%;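 further: 0% = enzyme with DMSO and 100% = wells lacking enzyme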
BSA TAMRA ctr: compounds interfering with TAMRA-BSA probe, counter-screen for TCR-CD3 interaction inhibitor project, biochemical, fluorescence, TAMRA-labeled BSA; shares compounds with TCR CD3 inh; 1,200 compounds, 10% hits; inhibition, % at 9.4 µM; TAMRA-labeled BSA probe fluorescence counterscreen; in the data active means inhibition above about 23%;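 further: 0% = buffer low control and 100% = reference high control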
TCR-CD3 conf: TCR-CD3 interaction inhibitors, retest, confirmation, biochemical, fluorescence, TAMRA-labeled TCR probe; shares compounds with TCR CD3 inh; inhibition, % at 9.4 µM; AID 652036, 2013; 1,200 compounds, 48% hits; TAMRA-labeled TCR probe fluorescence binding assay
Active calls of the source: *; . = no result shown. This is a sample that favours compounds with a hit; in the whole collection about 2.2% have one here. Unless noted, no stated cut-off is given here; in the data, active means inhibition above about 19%; inactive means the rest.

SMILES	LEDGF integ inh	TDP2 absorb	mABHD4 FP	TCR CD3 inh	SIAE primary	HTRA1 inhibitor	BSA TAMRA ctr	TCR-CD3 conf
CCc1ccc(Nc2n[n+](-c3ccccc3)c(-c3ccc(C(=O)O)cc3)s2)cc1	3	-2	25	11	-5	-13	.	.
COc1ccc(C(=O)NNC(=S)NC(=O)c2ccc(Br)o2)cc1OC	-3	7	7	20*	5	1	-5	25*
C=CCNC(=S)NNC(=O)c1cccn(Cc2ccc(Cl)cc2)c1=O	0	-2	17	36*	5	11	-7	18
COC(=O)[C@H](CC(C)C)N(CCc1cn(Cc2ccc(C)cc2)nn1)S(=O)(=O)c1ccccc1Br	3	-5	-8	.	-7	.	.	.
COc1ccc(NC(=O)N(C)[C@H]2C[C@H]3c4[nH]c5c(-c6cccc(C)c6)cccc5c4CCN3C(=O)[C@H]2[C@H](C)O)cc1	-5	-1	-4	.	8	.	.	.
Cc1cccc(C(=O)NNC(=O)c2c(-c3ccccc3Cl)noc2C)c1O	-6	5	2	29*	1	0	-1	16
COc1cccc(-c2ncn(CCc3ccccc3OC)c2CC(C)C)c1	-1	-2	-1	7	-1	.	.	.
Cc1ccc(-n2c(SCC(=O)Nc3ccc4c(c3)OCCO4)nnc2-c2cccnc2)cc1	1	3	3	.	3	.	.	.
Oc1ccc(C=NNC(=S)Nc2ccc(F)cc2)c(O)c1	-2	-4	19	20*	13	34	-15	9
Cc1cc(=O)oc2cc(OCC(=O)N/N=C/c3cc([N+](=O)[O-])ccc3O)ccc12	0	-3	4	48*	8	4	-14	51*
COc1ccc(NC(=O)CCCNC(=O)Cn2cnc3sc(C)c(C)c3c2=O)c(OC)c1	3	-7	0	72*	-3	7	-4	1
CCc1ccc(NC(=O)NNC(=O)c2ccc3ccccc3c2O)cc1	-2	-2	6	22*	15	11	6	29*
O=C1SC(SCc2ccccc2)=N/C1=C\c1ccc(C(=O)O)cc1	3	4	8	9	-2	-2	.	.
Cc1ccc(CN[C@@H]2CC[C@@]34CCCN3C(=O)CCC[C@H]4C2)o1	1	13	5	.	-2	.	.	.
Cn1c(Cc2cccs2)nnc1SCC(=O)Nc1ccc2c(c1)OCCO2	-1	-1	3	.	3	.	.	.
CCCCOCCCNC(=O)C[C@H]1C[C@@]2(C(=O)OC)C(=C[C@H](C(C)C)O[C@@H]2C2CC2)N(Cc2ccc3c(c2)OCO3)C1=O	0	-12	1	.	3	.	.	.
CCOc1ccc(C2=Nn3c(nnc3-c3ccccc3OC)SC2)cc1	-2	1	-3	4	5	-24	.	.
Cc1ccc(NC(=O)NNC(=O)c2cc3ccccc3cc2O)cc1C	-16	4	6	21*	1	21	-4	17
O=C(CSc1nc2ccccc2c(=O)n1-c1ccc(F)c(Cl)c1)Nc1cccc(S(=O)(=O)N2CCOCC2)c1	-2	10	-44	22*	-57	-35	7	19*
O=C(CC1CCCC1)N1CC[C@H]2[C@H](CCCN2Cc2ccccc2)C1	6	0	9	.	-1	.	.	.
Nc1ccc([N+](=O)[O-])cc1C(=O)NNC(=O)c1ccco1	1	-8	-3	27*	6	-5	-11	32*
O=C(O)c1ccc(NC2=C(N3CCOCC3)C(=O)c3ccccc3C2=O)cc1	2	22	6	6	0	5	.	.
